Data as given in paper PMC10416317 (Journal of medicinal chemistry, 2023).

How the values were obtained:
[1] = biological target: AKR1B1 (Mus musculus, UniProt P45376); assay: Methylglyoxylate-metabolizing; format: in vivo; settings: i.p. 120 mg/kg, 18h
[2] = tested on: acute kidney injury; assay: Ischemia/reperfusion-induced AKI model in mice; format: in vivo; settings: mouse I/R AKI
[3] = biological target: T1, SCoR2 (Mus musculus, UniProt Q9JII6); format: in vivo; settings: i.p. 120 mg/kg, 18h
T1 sequence (Q9JII6 1-325): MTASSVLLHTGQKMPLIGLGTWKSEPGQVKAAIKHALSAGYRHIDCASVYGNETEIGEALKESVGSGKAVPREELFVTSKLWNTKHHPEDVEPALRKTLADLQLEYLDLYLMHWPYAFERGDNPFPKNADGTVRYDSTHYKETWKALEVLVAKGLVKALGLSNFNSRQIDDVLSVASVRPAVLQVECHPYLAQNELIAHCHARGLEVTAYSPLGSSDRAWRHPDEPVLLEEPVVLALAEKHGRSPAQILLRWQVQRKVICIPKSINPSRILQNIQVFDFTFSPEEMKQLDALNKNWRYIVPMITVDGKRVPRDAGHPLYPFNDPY
Summary of the method: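 Mice received test compound 120 mg/kg i.p. (vehicle DMSO); liver, lung, heart, brain and spleen were harvested 18 h later. Tissues were homogenized in 50 mM phosphate pH 7.0, 150 mM NaCl, 100 μM EDTA/DTPA, clarified at 20,000xg, 4°C, and protein measured by BCA. Lysate started reactions with 200 μM SNO-CoA and 100 μM NADPH in phosphate/EDTA/DTPA buffer; 2 min; triplicate; n≥3.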

[4] = biological target: T2, SCoR2 (AKR1A1) (Homo sapiens, UniProt P14550); assay: Inhibition of DL-glyceraldehyde-metabolizing activity of purified SCoR2; format: biochemical; settings: DL-glyceraldehyde as substrate, in vitro
T2 sequence (P14550 1-325): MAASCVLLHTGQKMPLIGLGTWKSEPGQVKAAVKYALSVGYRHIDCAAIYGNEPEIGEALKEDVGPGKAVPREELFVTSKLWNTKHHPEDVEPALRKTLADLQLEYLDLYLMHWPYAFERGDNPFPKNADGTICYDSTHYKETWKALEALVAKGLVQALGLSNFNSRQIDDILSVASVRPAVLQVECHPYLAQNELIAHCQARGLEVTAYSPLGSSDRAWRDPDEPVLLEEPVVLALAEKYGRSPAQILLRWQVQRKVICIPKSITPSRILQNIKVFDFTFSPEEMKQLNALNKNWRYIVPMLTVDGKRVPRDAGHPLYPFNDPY
Summary of the method: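 Initial screen with recombinant human SCoR2 (C-terminal His tag, expressed in E. coli, Ni-NTA purified). The 1 ml cuvette held 20 nM SCoR2, 3 mM DL-glyceraldehyde and varying inhibitor in 50 mM phosphate pH 7.0. NADPH (100 μM) started the reaction, which ran 2 min. NADPH consumption slope was read spectrophotometrically and IC50 was obtained by curve fitting.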

[5] = biological target: T3, SCoR2 (Homo sapiens, UniProt P14550); assay: Differential scanning fluorimetry; format: binding; settings: 5 μM SCoR2, 250 μM compound; SCoR2 alone 48.3 (buffer), 48.0 (1% DMSO)
T3 sequence (P14550 1-325): T2 sequence (P14550 1-325)

[6] = biological target: T1, SCoR2; assay: SNO-CoA-metabolizing activity in kidneys of treated mice; format: in vivo
Summary of the method: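 Mice got test compound i.p. with DMSO vehicle or were fed compound-containing diet; SCoR2-knockout mice served as comparators. Kidneys were taken 18 h after a single 20–120 mg/kg dose, or 24 h after I/R surgery done 18 h post-dose. Tissue was homogenized in 50 mM phosphate pH 7.0, 150 mM NaCl, 100 μM EDTA/DTPA, then clarified (20,000xg, 4°C) and BCA-normalized. Lysate started reactions with 200 μM SNO-CoA and 100 μM NADPH; 2 min, triplicate.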

[7] = biological target: AKR1B1 (Homo sapiens, UniProt P15121); assay: Inhibition of methylglyoxylate-metabolizing activity of purified AKR1B1; format: biochemical; settings: ratio of IC50 values
[8] = diet with 125 mg/kg diet for 3 weeks or 12 weeks
[9] = 20 mg/kg i.p. 18 h before surgery, 24 h post-surgery

O=C1NC(=O)C2(N1)c1ccccc1-c1ccc(C3CC3)cc12 (centres unmarked) [5-1]
Activity of kidney AKR1B1 [1]: did not inhibit
Protection against AKI ([2]; 120 mg/kg i.p. 18 h before surgery): protected against AKI
Activity of SCoR2 in brain [3]: not in brain
Activity of SCoR2 in heart [3]: inhibited
Activity of SCoR2 in liver [3]: inhibited
Activity of SCoR2 in lung [3]: inhibited
Activity of SCoR2 in spleen [3]: inhibited

O=C1NC(=O)C2(N1)c1ccccc1-c1ccccc12 [compound 2]
Inhibition of SCoR2 / potency at SCoR2 (in words) [4]: less potent

CC(/C=C1\SC(=S)N(CC(=O)O)C1=O)=C\c1ccccc1 [epalrestat, reference compound]
Inhibition of SCoR2 / potency at SCoR2 (in words) [4]: inhibit

NC(=O)C1=CN([C@@H]2O[C@H](COP(=O)(O)OP(=O)(O)OC[C@H]3O[C@@H](n4cnc5c(N)ncnc54)[C@H](OP(=O)(O)O)[C@@H]3O)[C@@H](O)[C@H]2O)C=CC1 [NADPH]
Melting temperature (Tm) of SCoR2, compound alone [5]: 51.4 °C

O=C1NC(=O)C2(N1)c1cc(F)ccc1-c1ccc(F)cc12 [Imirestat, imirestat]
SNO-CoA-metabolic activity in kidneys following AKI ([6]; 20 mg/kg i.p. 18 h before AKI surgery, 24 h post-surgery): strongly inhibited
SCoR2 activity in the kidney on drug diet [6, 8]: potently inhibited
Protection against AKI ([2]; 20 mg/kg i.p. 18 h before surgery): does not protect against AKI
Blood urea nitrogen (BUN) vs DMSO-treated mice [2, 9]: the same
Serum creatinine vs DMSO-treated mice [2, 9]: the same
Protection against AKI [2, 8]: did not show protection against AKI
Times more potent at AKR1B1 (vs SCoR2) [7]: 1.2
